Reference: ChEMBL document CHEMBL1137007, “Synthesis of 4-substituted pyrido[2,3-d]pyrimidin-4(1H)-one as analgesic and anti-inflammatory agents” (Bioorg Med Chem Lett, 2009)

Columns and labels:
[1] = test system: Rattus norvegicus; test: Antiinflammatory activity in rat assessed as inhibition of carrageenan-induced paw oedema at 10 mg/kg, po after 30 mins; format: functional; parameters: scale not given: the % may be the effect or the level left
Procedure, shortened: (§1)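 Rats, six per group, were dosed orally (10 or 20 mg/kg, suspension in 1% carboxymethyl cellulose) before carrageenan paw injection. Paw volume was read by mercury-displacement plethysmography just before and 30 min, 1, 2 and 3 h after carrageenan. %inhibition = 100[1 − (a − x)/(b − y)], with the test group's pre/post volumes set against the vehicle control group's. Reported as mean ± SEM (n = 6) with ANOVA.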

[2] = test system: Rattus norvegicus; test: Antiinflammatory activity in rat assessed as inhibition of carrageenan-induced paw oedema at 20 mg/kg, po after 30 mins; format: functional; parameters: scale not given: the % may be the effect or the level left; procedure, shortened: as §1
[3] = test system: Rattus norvegicus; test: Antiinflammatory activity in rat assessed as inhibition of carrageenan-induced paw oedema at 10 mg/kg, po after 1 hr; format: functional; parameters: scale not given: the % may be the effect or the level left; procedure, shortened: as §1
[4] = test system: Rattus norvegicus; test: Antiinflammatory activity in rat assessed as inhibition of carrageenan-induced paw oedema at 20 mg/kg, po after 1 hr; format: functional; parameters: scale not given: the % may be the effect or the level left; procedure, shortened: as §1
[5] = test system: Rattus norvegicus; test: Antiinflammatory activity in rat assessed as inhibition of carrageenan-induced paw oedema at 10 mg/kg, po after 2 hrs; format: functional; parameters: scale not given: the % may be the effect or the level left; procedure, shortened: as §1
[6] = test system: Rattus norvegicus; test: Antiinflammatory activity in rat assessed as inhibition of carrageenan-induced paw oedema at 20 mg/kg, po after 2 hrs; format: functional; parameters: scale not given: the % may be the effect or the level left; procedure, shortened: as §1
[7] = test system: Rattus norvegicus; test: Antiinflammatory activity in rat assessed as inhibition of carrageenan-induced paw oedema at 10 mg/kg, po after 3 hrs; format: functional; parameters: scale not given: the % may be the effect or the level left; procedure, shortened: as §1
[8] = test system: Rattus norvegicus; test: Antiinflammatory activity in rat assessed as inhibition of carrageenan-induced paw oedema at 20 mg/kg, po after 3 hrs; format: functional; parameters: scale not given: the % may be the effect or the level left; procedure, shortened: as §1
[9] = test system: Rattus norvegicus; test: Toxicity in Wistar albino rat assessed as ulcer index at 20 mg/kg, ip administered once daily for 3 days; format: organism-based; parameters: dose 20 mg/kg, route intraperitoneal; details: in vivo, 72 h
Procedure, shortened: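 Wistar albino rats of either sex (150–200 g), six per group, housed at 25 °C, 45–55% RH, 12-h light/dark cycle and acclimatized one week. Dosing was intraperitoneal as a suspension in 10% v/v Tween-80, with a vehicle-only control group. Animals were fasted 36 h, then pylorus-ligated (Shay method) on day 4 and sacrificed 4 h later for ulcer index. Values are mean ± SEM (n = 6), analysed by one-way ANOVA.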

[10] = test system: Mus musculus; test: Analgesic activity in Wister albino mice at 10 mg/kg, po after 1 hr by tail-flick test
[11] = test system: Mus musculus; test: Analgesic activity in Wister albino mice at 20 mg/kg, po after 1 hr by tail-flick test
[12] = test system: Mus musculus; test: Analgesic activity in Wister albino mice at 10 mg/kg, po after 2 hrs by tail-flick test
[13] = test system: Mus musculus; test: Analgesic activity in Wister albino mice at 20 mg/kg, po after 2 hrs by tail-flick test
[14] = test system: Mus musculus; test: Analgesic activity in Wister albino mice at 10 mg/kg, po after 3 hrs by tail-flick test
[15] = test system: Mus musculus; test: Analgesic activity in Wister albino mice at 20 mg/kg, po after 3 hrs by tail-flick test
[16] = test system: Mus musculus; test: Analgesic activity in Wister albino mice at 10 mg/kg, po after 30 mins by tail-flick test
[17] = test system: Mus musculus; test: Analgesic activity in Wister albino mice at 20 mg/kg, po after 30 mins by tail-flick test

Row | SMILES | Activity [1] | Activity [2] | Activity [3] | Activity [4] | Activity [5] | Activity [6] | Activity [7] | Activity [8] | UI [9] | Activity [10] | Activity [11] | Activity [12] | Activity [13] | Activity [14] | Activity [15] | Activity [16] | Activity [17]
1 | Nc1nc(=O)[nH]c2nc3[nH]c(=S)[nH]c(=O)c3c(-c3ccc(N4CCCCC4)cc3)c12 | 33% | 40% | 39% | 46% | 43% | 48% | 29% | 35% | 0.72 | 43% | 51% | 46% | 53% | 33% | 44% | 39% | 48%
2 | CN1CCN(c2ccc(-c3c4c(=O)[nH]c(=S)[nH]c4nc4[nH]c(=S)sc(=N)c34)cc2)CC1 | 31% | 39% | 32% | 40% | 37% | 46% | 22% | 31% | 0.85 | 35% | 46% | 38% | 49% | 29% | 38% | 32% | 42%
3 | Nc1nc(=S)[nH]c2nc3[nH]c(=S)[nH]c(=O)c3c(-c3ccc(N4CCOCC4)cc3)c12 | 33% | 39% | 40% | 46% | 43% | 49% | 29% | 38% | 0.67 | 45% | 49% | 49% | 55% | 33% | 46% | 42% | 48%
4 | Cc1nc2nc3[nH]c(=S)[nH]c(=O)c3c(-c3ccc(N4CCCCC4)cc3)c2c(=O)[nH]1 | 29% | 36% | 33% | 39% | 34% | 41% | 26% | 34% | 0.9 | 43% | 56% | 48% | 56% | 35% | 42% | 37% | 48%
5 | O=c1[nH]cnc2nc3[nH]c(=S)[nH]c(=O)c3c(-c3ccc(N4CCOCC4)cc3)c12 | 31% | 39% | 36% | 42% | 38% | 46% | 29% | 36% | 0.86 | 38% | 47% | 45% | 53% | 29% | 36% | 30% | 44%
6 | Nc1nc(=S)[nH]c2nc3[nH]c(=S)[nH]c(=O)c3c(-c3ccc(N4CCCCC4)cc3)c12 |  |  |  |  |  |  |  |  | 0.69 |  |  |  |  |  |  |  | 
7 | O=c1[nH]cnc2nc3[nH]c(=S)[nH]c(=O)c3c(-c3ccc(N4CCCCC4)cc3)c12 | 30% | 35% | 34% | 41% | 38% | 44% | 27% | 32% | 0.89 | 36% | 50% | 45% | 55% | 33% | 39% | 32% | 40%
